Source: ChEMBL document CHEMBL1144139, “Immunosuppressive diterpenoids from Tripterygium wilfordii” (1999)
The source made the active and inactive calls. The rule behind the calls is not given here.

Columns and labels:
Format in all cases: functional
PBMC [1] = assay: Immunosuppressive activity against human PBMC assessed as inhibition of LPS-induced IL1-beta production at 10 ug/ml after 24 hrs by ELISA
Summary of the method: (§1)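 Heparinized whole blood from healthy volunteers, diluted to 30% in RPMI-1640 with penicillin/streptomycin, was mixed in equal volumes with LPS solution (3 µg/mL) and sample (3 mg/mL DMSO stock diluted 1:100; DMSO-only control). Incubated at 37 °C, 5% CO2. Supernatant cytokines measured by ELISA. Inhibition (%) = […] versus solvent control.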

PBMC [2] = assay: Immunosuppressive activity against human PBMC assessed as inhibition of LPS-induced IL4 production at 10 ug/ml after 24 hrs by ELISA; summary of the method: as §1
PBMC [3] = assay: Immunosuppressive activity against human PBMC assessed as inhibition of LPS-induced IL2 production at 10 ug/ml after 24 hrs by ELISA; summary of the method: as §1
PBMC [4] = assay: Immunosuppressive activity against human PBMC assessed as inhibition of LPS-induced IFN-gamma production at 10 ug/ml after 24 hrs by ELISA; summary of the method: as §1
PBMC [5] = assay: Immunosuppressive activity against human PBMC assessed as inhibition of LPS-induced IL8 production at 10 ug/ml after 24 hrs by ELISA; summary of the method: as §1
PBMC [6] = assay: Immunosuppressive activity against human PBMC assessed as inhibition of LPS-induced TNFalpha production at 10 ug/ml after 24 hrs by ELISA; summary of the method: as §1
PBMC [7] = assay: Immunosuppressive activity against human PBMC assessed as inhibition of LPS-induced IL1-beta production at 0.3 ug/ml after 24 hrs by ELISA
PBMC [8] = assay: Immunosuppressive activity against human PBMC assessed as inhibition of LPS-induced IL8 production at 0.3 ug/ml after 24 hrs by ELISA
PBMC [9] = assay: Immunosuppressive activity against human PBMC assessed as inhibition of LPS-induced TNFalpha production at 0.3 ug/ml after 24 hrs by ELISA
PBMC [10] = assay: Immunosuppressive activity against human PBMC assessed as inhibition of LPS-induced IL2 production at 0.3 ug/ml after 24 hrs by ELISA
PBMC [11] = assay: Immunosuppressive activity against human PBMC assessed as inhibition of LPS-induced IFN-gamma production at 0.3 ug/ml after 24 hrs by ELISA
PBMC [12] = assay: Immunosuppressive activity against human PBMC assessed as inhibition of LPS-induced IL4 production at 0.3 ug/ml after 24 hrs by ELISA

Row | SMILES | Activity (PBMC [1]) | Activity (PBMC [2]) | Activity (PBMC [3]) | Activity (PBMC [4]) | Activity (PBMC [5]) | Activity (PBMC [6]) | inhibition at 10 µg/mL (PBMC [1]) [%] | inhibition at 10 µg/mL (PBMC [2]) [%] | inhibition at 10 µg/mL (PBMC [3]) [%] | inhibition at 10 µg/mL (PBMC [4]) [%] | inhibition at 10 µg/mL (PBMC [5]) [%] | inhibition at 10 µg/mL (PBMC [6]) [%] | also measured
1 | CC(C)c1ccc2c(c1)CC[C@H]1[C@@](C)(CO)[C@@H](O)CC[C@]21C | inactive | inactive | inactive | inactive | inactive | inactive |  |  |  |  |  |  | 
2 | C=C1C[C@H]2[C@@](C)(CO)C(=O)CC[C@]2(C)c2cc(O)c(C(C)C)cc21 [TRIPTOBENZENE M] |  |  |  |  |  |  | 13.5 | 40.1 | 55.6 | 54.1 | -29.1 | 7.5 | 
3 | C=C1C[C@H]2[C@@](C)(CO)[C@@H](O)CC[C@]2(C)C2=C1C(=O)C(C(C)C)=CC2=O [TRIPTOQUINONE C] |  |  |  |  |  |  | 16.4 | 66.4 | 64 | 89 | -24.6 | -29.5 | 
4 | C[C@]12C=CC(=O)C=C1CC[C@@H]1[C@@H]2[C@@H](O)C[C@@]2(C)[C@H]1CC[C@]2(O)C(=O)CO [PREDNISOLONE] |  |  |  |  |  |  |  |  |  |  |  |  | inhibition at 0.3 µg/mL (PBMC [7]): 88.5%; inhibition at 0.3 µg/mL (PBMC [8]): 90.3%; inhibition at 0.3 µg/mL (PBMC [9]): 88.5%; inhibition at 0.3 µg/mL (PBMC [10]): 93.9%; inhibition at 0.3 µg/mL (PBMC [11]): 95.4%; inhibition at 0.3 µg/mL (PBMC [12]): 96.1%
5 | C[C@@]1(O)C[C@@]23CC[C@H]4[C@@]5(CCC[C@]4(C)C(=O)OC5)[C@@H]2CC[C@H]1C3 [TRIPTERIFORDIN] |  |  |  |  |  |  | 75.7 | 95.7 | 97.9 | 98.6 | 96.6 | 76.8 | 
6 | CC(C)c1ccc2c(c1)C(=O)C[C@H]1[C@@](C)(CO)C(=O)CC[C@]21C [TRIPTOBENZENE N] |  |  |  |  |  |  | 37.9 | -52.2 | 64.5 | 42.3 | 15.4 | 13.3 | 
7 | C[C@@]12CCC[C@@](C)(C(=O)O)[C@@H]1CC[C@@]13C[C@@H](CC[C@H]12)[C@@H](CO)C3 |  |  |  |  |  |  | -6.1 | 56.2 | 35 | 34 | 4.2 | 0 | 
8 | C=C[C@]1(C)CC[C@@H]2[C@@]3(C)CCC[C@@](C)(C(=O)O)[C@@H]3CC[C@@]2(C)O1 |  |  |  |  |  |  | 36.1 | 95.4 | 100 | 94 | 65.2 | 49.9 | 
9 | C[C@@]12CCC[C@@](C)(C(=O)O)[C@@H]1CC[C@@]13C[C@@H](CC[C@H]12)[C@](C)(O)C3 | inactive | inactive | inactive | inactive | inactive | inactive |  |  |  |  |  |  | 
10 | C=C1C[C@H]2[C@@](C)(CO)C(=O)CC[C@]2(C)c2c(O)cc(C(C)C)c(OC)c21 | inactive | inactive | inactive | inactive | inactive | inactive |  |  |  |  |  |  | 
